Assay results: ChEMBL document CHEMBL1287742, “Synthetic pseudopterosin analogues: A novel class of antiinflammatory drug candidates” (2010)
Several values for one entry are separate records, joined by “and”; a condition that tells them apart may be missing. Equal values may be shown once. Activity calls are given as the source filed them. No cut-off for these calls is given here.

Assays:
Mus musculus [1] = test: Antiinflammatory activity in mouse assessed as inhibition of PMA-induced ear edema at 25 ug/ear administered topically as single dose after PMA challenge and measured after 3 hrs and 20 mins; format: functional; conditions: in the assay text read “simultaneously with PMA” for “after PMA challenge”
In short: (§1)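 Mouse ear edema: test compound applied topically in acetone to the inside pinna of the left ear together with PMA (2 µg/ear), under brief halothane anesthesia. Right ears received acetone only. Five mice per group. After 3 h 20 min the mice were euthanized and a 6 mm central ear biopsy was weighed. Edema was taken as the left-minus-right weight difference, expressed as % inhibition versus the PMA-only control group.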

Mus musculus [2] = test: Antiinflammatory activity in mouse assessed as effective dose per ear for inhibition of PMA-induced ear edema; format: functional; in short: as §1

| SMILES | inhibition (INH) (Mus musculus [1]) | inhibition (Mus musculus [1]) | ED50 (Mus musculus [2]) |
| --- | --- | --- | --- |
| C[C@@H]1O[C@@H](Oc2cc3c4c(c2O)[C@@H](C)CC[C@@H]4CCC3)[C@@H](O)[C@H](O)[C@@H]1O (relative stereo) | 58% | – | – |
| C[C@@H]1O[C@@H](Oc2cc3c4c(c2O)C(=O)CCC4CCC3)[C@@H](O)[C@H](O)[C@@H]1O (some centres not stated) | – | inactive | – |
| CC(C)=C[C@H]1C[C@H](C)[C@H]2CC[C@H](C)c3c(O[C@@H]4OC[C@@H](O)[C@H](O)[C@H]4O)c(O)c(C)c1c32 [PSEUDOPTEROSIN A] | 70% | – | 12 µg |
| C[C@@H]1O[C@@H](Oc2cc3c4c(c2O)C(C)(C)CCC4CCC3)[C@@H](O)[C@H](O)[C@@H]1O (some centres not stated) | 38% | – | – |
| C[C@@H]1O[C@@H](Oc2cc3c4c(c2O)CCCC4CCC3)[C@@H](O)[C@H](O)[C@@H]1O (some centres not stated) | 34% | – | – |
| C[C@@H]1CC[C@@H]2CCCc3cc(O[C@@H]4O[C@@H](C)[C@@H](O)[C@@H](O)[C@@H]4O)c(O)c1c32 (relative stereo) | 50% | – | – |
| Cc1c(O)c(O[C@@H]2O[C@@H](C)[C@@H](O)[C@@H](O)[C@@H]2O)c2c3c1CCCC3CCC2 (some centres not stated) | 49% | – | – |
| C[C@@H]1O[C@@H](Oc2c(O)c(C(F)(F)F)c3c4c2CCCC4CCC3)[C@@H](O)[C@H](O)[C@@H]1O (some centres not stated) | 45% and 53% | – | – |
| Oc1c(OC2OC[C@@H](O)[C@H](O)[C@H]2O)cc2c3c1CCCC3CCC2 (some centres not stated) | 44% | – | – |
| C[C@@H]1OC(Oc2c(O)cc3c4c2CCCC4CCC3)[C@@H](O)[C@H](O)[C@@H]1O (some centres not stated) | 24% | – | – |
| Oc1cc2c3c(c1OC1OC[C@@H](O)[C@H](O)[C@H]1O)CCCC3CCC2 (some centres not stated) | 37% | – | – |
